Measured values reported in paper PMC2831214 (Nature chemical biology, 2010).
“Also recorded” adds a separate entry of the source. Numbered stars: 1 amine (or outer) side, 2 acyl side, 3 side chain; on linkers, the order of the positions; unused ones are H or OH. Bridge positions count the residues as written; N and C are the ends. Square brackets hold non-standard residues; d marks the D form. Peptide text beside a SMILES is read from it. I, II: the chains in the order shown. Actinocin(9to1) = Cc1c2oc3c(C)ccc(C(=O)[*:1])c3nc-2c(C(=O)[*:2])c(N)c1=O; NMeV = CN[C@H](C(=O)O)C(C)C; Sar = CNCC(=O)O

Assays:
[1] = system: protein synthesis in HeLa cells; assay: De novo protein synthesis by [35S]cysteine/methionine metabolic labeling; format: cell-based; conditions: for Effect on protein synthesis (translation): metabolic labeling 2 h
Summary of the method: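 HeLa cells were given varying concentrations of test compound with [35S]cysteine/methionine for 2 h. TCA-precipitated proteins were collected on PVDF membrane and scintillation counted. Cycloheximide served as translation-inhibitor control and actinomycin D as transcription-inhibitor control. Runs were in triplicate, with s.d. shown.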

[2] = system: RNA synthesis in HeLa cells; assay: RNA synthesis; format: cell-based; conditions: [3H]uridine 2 h
Summary of the method: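 HeLa cells exposed to a range of test compound concentrations with [3H]uridine for 2 h. TCA-precipitated material on PVDF membrane quantified by scintillation counting. Actinomycin D and cycloheximide served as controls.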

HEK 293T cells = assay: Polysome profiles in cells; format: cell-based; conditions: 30 min
[3] = biological target: eEF1A-mediated binding of aminoacyl-tRNA to ribosomes (Oryctolagus cuniculus, UniProt G1SNY0+G1T040); assay: eEF1A-dependent aminoacyl-tRNA binding; format: biochemical, rabbit; conditions: 200 µM compound
Summary of the method: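 89 pmol ribosomes in 20 mM HEPES pH 7.4, 100 mM KCl, 10 mM MgCl2, 1 mM DTT were mixed with 200 ng poly(U), 2.2 µg eEF1A, 150 µM GDPNP and 200 µM compound before 10 pmol [14C]Phe-tRNAPhe was added. After 10 min at 37 °C, samples were diluted, filtered through nitrocellulose, rinsed and scintillation counted (1 pmol = 1100 dpm).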

[4] = biological target: ribosome on rabbit β-globin mRNA (Oryctolagus cuniculus, UniProt G1SNY0+G1T040); assay: Toeprinting on rabbit β-globin mRNA in rabbit reticulocyte lysate; format: biochemical; conditions: CHX 10 mM; LTM at 1/10,000th of the CHX concentration
[5] = biological target: eEF2-mediated translocation (Oryctolagus cuniculus, UniProt G1SNY0+G1T040); assay: eEF2-dependent translocation; format: biochemical, rabbit; conditions: 200 µM compound
[6] = system: rabbit reticulocyte lysate with rabbit β-globin RNA; assay: Polysome profiles in vitro; format: biochemical; conditions: cell free system, 15 min
[7] = biological target: binding of deacylated tRNA to the E-site of ribosomes (Oryctolagus cuniculus, UniProt G1SNY0+G1T040); assay: Deacylated tRNA binding to ribosomes; design: species or system rabbit
Summary of the method: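 Deacylated tRNA was 3′-end labelled with [32P] and diluted to 80,000 cpm/pmol. Inhibitor was at graded concentrations; 4 µM unlabelled deacylated tRNA was the control. Samples were diluted with 1 ml buffer, filtered through nitrocellulose, washed 5× and scintillation counted.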

[8] = biological target: pre-assembled initiation complexes (Saccharomyces cerevisiae, UniProt P02406+P0CX27); assay: Reconstituted translation elongation, tripeptide; format: biochemical; conditions: 200 µM
Chain of pre-assembled initiation complexes (P02406 2-149 limits assumed): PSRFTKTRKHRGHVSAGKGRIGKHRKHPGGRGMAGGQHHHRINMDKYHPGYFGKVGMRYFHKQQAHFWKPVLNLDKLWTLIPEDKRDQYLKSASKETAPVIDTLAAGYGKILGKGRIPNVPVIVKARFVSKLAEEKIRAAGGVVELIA
Chain of pre-assembled initiation complexes (P0CX27 2-106 limits assumed): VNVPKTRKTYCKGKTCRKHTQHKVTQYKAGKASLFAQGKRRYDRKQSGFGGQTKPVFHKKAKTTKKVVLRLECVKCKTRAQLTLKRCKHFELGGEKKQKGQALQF

[9] = system: HeLa, MDA-MB231 and Jurkat T cells; assay: Cell proliferation screen by [3H]-thymidine incorporation; format: cell-based; conditions: 2.5 µM, 24 h
Summary of the method: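 Each of the three cell lines was exposed to test compound at 2.5 µM for 24 h. [3H]-thymidine was then applied to monitor cellular DNA synthesis as the proliferation read-out.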

MCF10A = assay: Proliferation of non-tumorigenic breast cell line by [3H]thymidine incorporation; format: cell-based; conditions: 24 h
[10] = biological target: ribosomes, eEF1A and eEF2 (Oryctolagus cuniculus, UniProt G1SNY0+G1T040); assay: Polyphenylalanine synthesis on a poly; format: biochemical, rabbit; conditions: 200 µM
[11] = biological target: peptide bond formation on ribosomes (Oryctolagus cuniculus, UniProt G1SNY0+G1T040); assay: Peptidyl transfer; format: biochemical, rabbit; conditions: LTM even at millimolar concentrations
[12] = system: cap-dependent and EMCV, HCV, CrPV IRES-mediated translation; assay: IRES dual luciferase reporter assay in rabbit reticulocyte lysate; format: biochemical; conditions: HCV and CrPV IRES reporters
MDA MB 231 tumors = assay: Mouse xenograft model; format: in vivo, female nude mice; conditions: 0.6 mg/kg every day for one month, intraperitoneal
Summary of the method: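 Two million MDA MB 231 cells were injected subcutaneously into female nude mice. Once tumours were palpable, mice received 0.6 mg/kg test compound or solvent alone daily for one month.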

Candida = conditions: cited from earlier work
breast cancer cell lines = assay: Proliferation of breast cancer cell lines by [3H]thymidine incorporation; format: cell-based; conditions: array of breast cancer cell lines, 24 h
P388 lymphoma = conditions: cited from earlier work
translation = conditions: cited from earlier work
translation in vitro = assay: In vitro translation; format: biochemical

Cc1c2oc3c(C)ccc(C(=O)N[C@@H]4C(=O)N[C@H](C(C)C)C(=O)N5CCC[C@H]5C(=O)N(C)CC(=O)N(C)[C@@H](C(C)C)C(=O)O[C@@H]4C)c3nc-2c(C(=O)N[C@@H]2C(=O)N[C@H](C(C)C)C(=O)N3CCC[C@H]3C(=O)N(C)CC(=O)N(C)[C@@H](C(C)C)C(=O)O[C@@H]2C)c(N)c1=O [Actinomycin D, reference compound] (I: T[dV]P[Sar][NMeV] / II: T[dV]P[Sar][NMeV]; ester I:1-I:C, II:1-II:C; linker I:N-II:N via Actinocin(9to1))
Effect on protein synthesis (translation) [1]: concomitantly blocked transcription and translation
Effect on transcription [2]: concomitantly blocked transcription and translation

C[C@@H]1C[C@@H]([C@H](O)CC2CC(=O)NC(=O)C2)C(=O)[C@@H](C)C1 [CHX, cycloheximide, reference compound]
Effect on protein synthesis (translation) [1]: strongly inhibited translation
Effect on polysome profile in cells (HEK 293T cells): little difference between CHX and solvent control
Effect on eEF1A-mediated binding of aminoacyl-tRNA [3]: not inhibited
Toeprint titration, ribosome arrest [4]: about half the ribosomal population to stop at the very first codon
Effect on transcription [2]: only affected transcription at very high doses
Effect on eEF2-mediated translocation (phenylalanyl puromycin formation) [5]: inhibited phenylalanyl puromycin formation
Effect on polysome profile in vitro [6]: causing accumulation of 80S ribosomes
Concentration causing a detectable decrease in the amount of bound tRNA [7]: 10 mM
Effect on tripeptide formation [8]: similar, albeit less pronounced effect

CO[C@@H](/C=C/CC/C=C/C(=O)O)[C@@H](O)[C@H](C)[C@@H](O)/C(C)=C/[C@H](C)C(=O)CCCC1CC(=O)NC(=O)C1 [Dorrigocin B]
Effect on protein synthesis (translation) [1]: no inhibitory effect; also recorded: abolished any inhibitory activity
Inhibition of cell proliferation ([3H]-thymidine incorporation) [9]: neither compound affected cell proliferation

CO[C@H]1/C=C/CC/C=C/C(=O)O[C@@H](/C(C)=C/[C@H](C)C(=O)CCCC2CC(=O)NC(=O)C2)[C@@H](C)[C@@H]1O [Isomigrastatin, isomigrastatin]
Effect on protein synthesis (translation) [1]: exclusively inhibited protein synthesis
Effect on transcription [2]: without a significant impact on transcription
Inhibition of cell proliferation ([3H]-thymidine incorporation) [9]: highly active

C/C(=C\[C@H](C)C(=O)C[C@H](O)CC1CC(=O)NC(=O)C1)[C@@H]1OC(=O)/C=C/CC/C=C/C=C\[C@@H]1C [LTM, lactimidomycin]
Potency as inhibitor of translation relative to CHX [1]: about 10 fold
Effect on protein synthesis (translation) [1]: exclusively inhibited protein synthesis
Effect on polysome profile in cells (HEK 293T cells): large increase in 80S ribosomes accompanied by depletion of polysomes
Effect on eEF1A-mediated binding of aminoacyl-tRNA [3]: not inhibited
Inhibition of growth of non-tumorigenic cells (MCF10A): higher doses were necessary
Effect on polyphenylalanine synthesis [10]: inhibited polyphenylalanine synthesis
Toeprint titration, ribosome arrest [4]: arrested the ribosome on the start codon
Effect on transcription [2]: without a significant impact on transcription
Effect on peptide bond formation (methionyl-puromycin) [11]: did not affect peptide bond formation
Effect on eEF2-mediated translocation (phenylalanyl puromycin formation) [5]: inhibited phenylalanyl puromycin formation
Effect on polysome profile in vitro [6]: causing accumulation of 80S ribosomes
Effect on cap-dependent and IRES-mediated translation [12]: inhibited translation from all three constructs to a similar degree
Effect on tumor growth in vivo (MDA MB 231 tumors): appreciable effect on tumor growth
Effect on tripeptide formation [8]: greatly slowed down tripeptide formation
Sensitivity of Candida (Candida): resistant
IC50 concentrations, cell growth (breast cancer cell lines): low nanomolar range
Inhibition of cell proliferation ([3H]-thymidine incorporation) [9]: most potent inhibitor of cell proliferation; also recorded: highly active
Survival of mice with P388 lymphoma (P388 lymphoma): extended the survival

CO[C@H]1/C=C/CC/C=C/C(=O)O[C@H]([C@H](C)C(=O)CCCC2CC(=O)NC(=O)C2)/C(C)=C\[C@@H](C)[C@@H]1O [Migrastatin, migrastatin]
Effect on protein synthesis (translation) [1]: no inhibitory effect
Inhibition of cell proliferation ([3H]-thymidine incorporation) [9]: neither compound affected cell proliferation

CC(/C=C/C(C)=C/[C@@H]1Cc2nc(cs2)[C@@H](C)C[C@@H](N)CC(=O)O[C@@H](C)C/C(C)=C/C=C\C(=O)O1)=C\CN(C)C [PatA, Pateamine A, reference compound]
Effect on cap-dependent and IRES-mediated translation [12]: allowed translation off the HCV IRES

CSC[S@+]([O-])C[C@H](CO)NC(=O)/C=C/c1c(C)[nH]c(=O)[nH]c1=O [Sparsomycin, reference compound]
Effect on peptide bond formation (methionyl-puromycin) [11]: prevented methyionyl-puromycin synthesis

C=C/C(C)=C/[C@H](C)C(=O)C[C@H](O)CC1CC(=O)NC(=O)C1 [Streptimidone]
Inhibition of translation (translation): inhibits translation

C/C(=C\[C@H](C)C(=O)C[C@H](O)CC1CC(=O)NC(=O)C1)[C@@H]1OC(=O)CCCC/C=C/C=C\[C@@H]1C [compound 7, 2H Lactimidomycin]
Inhibition of cell proliferation ([3H]-thymidine incorporation) [9]: highly active

CO[C@H]1/C=C/CC/C=C/C(=O)O[C@@H](/C(C)=C/[C@H](C)C(=O)/C=C/CC2CC(=O)NC(=O)C2)[C@@H](C)[C@@H]1O [compound 8, Didehydro Isomigrastatin]
Inhibition of cell proliferation ([3H]-thymidine incorporation) [9]: highly active

CCOC(=O)CO[C@@H](CC(=O)[C@@H](C)/C=C(\C)[C@@H]1OC(=O)/C=C/CC/C=C/C=C\[C@@H]1C)CC1CC(=O)NC(=O)C1 [compound 36, Ethylacetyl-Lactimidomycin]
Effect of modification on translation inhibitory activity of LTM (translation in vitro): did not significantly decrease the activity
